Laboratory results taken from ChEMBL document CHEMBL1221166, “Molecular basis of inverse agonism in a G protein-coupled receptor” (Nat Chem Biol, 2005).
Active and inactive are the calls of the source. The calls are words filed in the database; no cut-off is given here.

Target: T1, Alpha-2A adrenergic receptor (Homo sapiens) (UniProt P08913)
T1 sequence (whole entry): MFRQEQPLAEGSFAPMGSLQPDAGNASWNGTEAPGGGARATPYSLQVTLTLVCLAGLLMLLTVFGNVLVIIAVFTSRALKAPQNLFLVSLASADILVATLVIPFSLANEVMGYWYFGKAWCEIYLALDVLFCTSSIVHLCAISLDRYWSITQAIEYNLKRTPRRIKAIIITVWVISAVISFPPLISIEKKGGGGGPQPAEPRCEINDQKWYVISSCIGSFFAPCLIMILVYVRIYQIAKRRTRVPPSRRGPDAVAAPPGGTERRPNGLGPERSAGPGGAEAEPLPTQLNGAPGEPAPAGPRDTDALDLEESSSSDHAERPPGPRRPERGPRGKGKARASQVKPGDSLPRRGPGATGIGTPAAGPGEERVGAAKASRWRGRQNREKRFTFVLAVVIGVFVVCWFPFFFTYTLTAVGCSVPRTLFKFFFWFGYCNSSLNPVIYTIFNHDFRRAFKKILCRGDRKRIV
Assay: Inverse agonist activity at adrenergic alpha2A receptor expressed in HEK293 cells coexpressing yellow fluorescent and cyan fluorescent protein assessed as increase in resonance signal at 100 uM by FRET assay
Format: functional, cell-based
Outline: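 Single HEK293 cells expressing α2AAR tagged with CFP/YFP were grown on coverslips and kept at room temperature. They were continuously superfused with HEPES buffer at pH 7.4 (137 mM NaCl, 0.1% BSA), and ligand was applied by solenoid-valve rapid superfusion. YFP and CFP emissions were recorded by dual-emission photometry on a 100× oil objective. FRET was taken as the spillover-corrected ratio FYFP/FCFP, with photobleaching drift subtracted where needed.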

Activity, active:
CN1CC[C@]2(CCN3CCc4c(oc5ccccc45)[C@@H]3C2)N(C)C1=O
COC1(C2=NCCN2)COc2ccccc2O1 (stereo unspecified)

Target: T1, Alpha-2A adrenergic receptor (Homo sapiens)
Assay: Partial agonist activity at adrenergic alpha2A receptor expressed in HEK293 cells coexpressing yellow fluorescent and cyan fluorescent protein assessed as effect on kinetics of receptor conformational change by FRET assay
Format: functional, cell-based
Outline: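 HEK293 cells expressing α2AAR tagged with CFP/YFP were superfused rapidly with ligand at room temperature. The time course of the corrected FYFP/FCFP ratio was fitted with a monoexponential equation to give kobs. kobs was then plotted against the percentage FRET change.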

Activity, active:
Cc1cc(C(C)(C)C)c(O)c(C)c1CC1=NCCN1
Clc1cccc(Cl)c1NC1=NCCN1
NCCc1ccc(O)c(O)c1
COc1nc(C)nc(Cl)c1NC1=NCCN1
